Data published in ChEMBL document CHEMBL1128490, “(+/-)-(Z)-2-(aminomethyl)-1-phenylcyclopropanecarboxamide derivatives as a new prototype of NMDA receptor antagonists” (J Med Chem, 1995).

Experiments:
[1] = test system: Mus musculus; experiment: Percentage protection against NMDA-induced lethality in mice by the compound at 20 mg/Kg administered ip 60 mins before iv administration of NMDA in the lethal dose of 90 mg/Kg.; format: functional
Summary of the method: (§1)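 Male ddY mice (20-28 g), groups of 10, given test compound in saline by intraperitoneal injection. 60 min later they were challenged with a lethal intravenous dose of NMDA (90 mg/kg) in saline. The read-out is protection from NMDA-induced death.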

[2] = biological target: Glutamate NMDA receptor; experiment: Inhibition of [3H]MK-801 binding to NMDA receptor of rat cerebral cortical synaptic membrane
[3] = test system: Mus musculus; experiment: Percentage protection against NMDA-induced lethality in mice by the compound at 40 mg/Kg administered ip 60 mins before iv administration of NMDA in the lethal dose of 90 mg/Kg.; format: functional; summary of the method: as §1

## CCN(CC)C(=O)[C@@]1(c2ccccc2)C[C@H]1CNC
[1]
  Protection: 20%
[2]
  IC50: 13 µM
[3]
  Protection: 30%

## NC[C@@H]1C[C@@]1(C(=O)O)c1ccccc1
[2]
  IC50: > 100 µM

## CCN(CC)C(=O)[C@@]1(c2ccccc2)C[C@H]1CN=[N+]=[N-]
[2]
  IC50: > 100 µM

## CCN(CC)C(=O)[C@@]1(c2ccccc2)C[C@H]1CN [LEVOMILNACIPRAN]
[1]
  Protection: 60%
[2]
  IC50: 6.3 µM
[3]
  Protection: 100%

## CCN(CC)C(=O)[C@@]1(c2ccccc2)C[C@H]1CN(C)C
[1]
  Protection: 10%
[2]
  IC50: 88 µM
[3]
  Protection: 40%

## CCOC(=O)[C@@]1(c2ccccc2)C[C@H]1CN
[2]
  IC50: > 100 µM

## CCN(CC)C(=O)[C@@]1(c2ccccc2)C[C@H]1C=O
[2]
  IC50: > 100 µM

## CCN(CC)C(=O)[C@@]1(c2ccccc2)C[C@H]1CO
[2]
  IC50: > 100 µM

## CCN(CC)C(=O)[C@@]1(c2ccccc2)C[C@H]1Cn1ccnc1C
[2]
  IC50: > 100 µM

## CCN(CC)C(=O)[C@@]1(c2ccccc2)C[C@H]1CCN
[1]
  Protection: 30%
[2]
  IC50: 10 µM
[3]
  Protection: 20%
